B1: Osa-1-4 twister ribozyme (parent)
chain: CCGCCUAACACUGCCAAUGCCGGUCCCAAGCCCGGAUAAAAGUGGAGGGGGCGG

Variants of: B1
Test: self-cleavage, relative activity (ratio to wild type); higher = more cleavage; co-transcriptional
How it was run: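 Values are relative activity: the fraction cleaved, normalised to wild type. A doped DNA template for a 54-nucleotide twister ribozyme from Oryza sativa had 97 % wild-type base and 1 % of each other base at the 48 positions downstream of the cleavage site. The RNA was transcribed in vitro for 2 h at 37 °C so that it could cleave itself co-transcriptionally, then sequenced deeply, with cleavage status scored from the presence or absence of upstream sequence in reads.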

Variant	self-cleavage
A38U A7G	0.24
A38U A7C	0.05
A38U A7U	0.12
A38U G22U	0.89
A38U G22C	0.08
A38U G22A	1
A38U G51C	0.09
A38U G51A	0.63
A38U G51U	0.32
A38U C26A	0.04
A38U C26G	0.09
A38U C26U	0.92
A38U C11A	0.78
A38U C11G	0.59
A38U C11U	0.97
A38U G42A	0.6
A38U G42U	0.08
A38U G42C	0.17
A38U C32G	0.12
A38U C32A	0.08
A38U C32U	0.11
A38U G23C	0.07
A38U G23A	0.33
A38U G23U	0.07

Variant	self-cleavage
A38G G47U	0.17
A38G G47C	0.08
A38G G47A	0.19
A38U G48A	0.1
A38U G48U	0.08
A38U G48C	0.08
A38G G49C	0.08
A38G G49U	0.13
A38G G49A	0.13
A38G U18G	0.84
A38G U18A	0.92
A38G U18C	0.97
A38G G34A	0.84
A38G G34C	0.59
A38G G34U	0.74
A38G G42U	0.12
A38G G42A	0.7
A38G G42C	0.23
A38U C9U	0.74
A38U C9A	0.42
A38U C9G	0.84
A38U	1.01
A38U G53A	0.81
A38U G53C	0.09

Variant	self-cleavage
A38U G44U	0.89
A38U G44A	0.92
A38U G44C	0.96
A38U C33A	0.1
A38U C33G	0.05
A38U C33U	0.79
A38U G13A	0.11
A38U G13U	0.03
A38U G13C	0.03
A38U C21U	0.99
A38U C21A	0.53
A38U C21G	0.06
A38G G35A	0.83
A38G G35U	0.86
A38G G35C	0.26
A38G G45A	0.26
A38G G45U	0.09
A38G G45C	0.07
A38U A46C	0.06
A38U A46U	0.07
A38U A46G	0.05
A38G G19C	0.06
A38G G19U	0.14
A38U A40G	0.64

Variant	self-cleavage
A38U A40C	0.06
A38U A40U	0.55
A38G G54C	0.94
A38G G54A	0.92
A38G G54U	0.94
A38U G35C	0.13
A38U G35A	0.83
A38U G35U	0.89
A38U C14G	0.11
A38U C14A	0.07
A38U C14U	0.22
A38G U24G	0.03
A38G U24C	0.32
A38G U24A	0.16
A38U G50A	0.64
A38U G50C	0.99
A38U G50U	1.01
A38G G51A	0.72
A38G G51C	0.11
A38G G51U	0.36
A38U C15U	0.21
A38U C15A	0.23
A38U C15G	0.25
A38U A39C	0.96

Variant	self-cleavage
A38U A39U	0.97
A38U A39G	0.64
A38U G19U	0.22
A38U G19A	0.57
A38U G19C	0.04
A38U C27G	0.08
A38U C27A	0.14
A38U C27U	0.15
A38G G44U	0.95
A38G G44A	0.93
A38G G44C	0.98
A38G G53C	0.09
A38G G53U	0.31
A38G G53A	0.8
A38U C25U	0.9
A38U C25A	0.07
A38U C25G	0.09
A38U G49U	0.09
A38U G49C	0.05
A38U G49A	0.12
A38U C31U	0.75
A38U C31A	0.03
A38U C31G	0.08
A38U G30U	0.04

Variant	self-cleavage
A38U G30C	0.04
A38U G30A	0.04
A38G G50A	0.74
A38G G50U	1
A38G G50C	1
A38G U37G	1
A38G U37C	1.05
A38G U37A	1
A38U G45C	0.06
A38U G45A	0.23
A38U G45U	0.09
A38U A8G	0.52
A38U A8C	0.09
A38U A8U	0.25
A38G G48C	0.1
A38G G48A	0.11
A38G G48U	0.07
A38U G34A	0.78
A38U G34U	0.77
A38U G34C	0.5
A38U A41G	0.64
A38U A41U	0.98
A38U A41C	0.89
A38G U43G	0.62

Variant	self-cleavage
A38G U43A	0.89
A38G U43C	0.35
A38U G47U	0.19
A38U G47C	0.08
A38U G47A	0.18
A38G G30C	0.04
A38G G30A	0.05
A38G G30U	0.04
A38G G22C	0.13
A38G G22U	0.85
A38G G22A	1.01
A38G G23U	0.1
A38G G23A	0.47
A38G G23C	0.08
A38U C52G	0.98
A38U C52U	1.01
A38U C52A	1
A38G U12G	0.41
A38G U12C	0.42
A38G U12A	0.88
A38U C20U	0.98
A38U C20A	0.82
A38U C20G	0.15
